Source: ChEMBL document CHEMBL4321868, “Scaffold Simplification Strategy Leads to a Novel Generation of Dual Human Immunodeficiency Virus and Enterovirus-A71 Entry Inhibitors” (J Med Chem, 2020)

What was measured:
[1] = tested on: Human immunodeficiency virus 1; assay: Antiviral activity against HIV1 NL4.3 infected in human MT4 cells assessed as reduction in virus-induced cytopathic effect preincubated for 30 mins followed by viral infection and measured after 5 days by MTS assay; assay type: functional, organism-based; conditions: Human immunodeficiency virus 1, NL4.3, MT4
[2] = Cytotoxicity against human MT4 cells assessed as reduction in cell viability measured after 5 days by MTS/PES assay; assay type: cell-based
Outline: (§1)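 MT-4 cells (RPMI-1640, 10% FCS, 1% L-glutamine) pre-incubated 30 min at 37 °C with compound, then infected with HIV-1 NL4.3 or HIV-2 ROD according to stock TCID50. After 5 days, CPE scored microscopically and viability read by MTS/PES at A490 to derive EC50; cytotoxicity measured by MTS/PES at 5 days in the same cells. SI = CC50/EC50. Mean ± S.D. of at least 3 experiments.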

[3] = Selectivity index, ratio of CC50 for human MT4 cells to EC50 for HIV1 NL4.3 infected in human MT4 cells; assay type: toxicity, cell-based; conditions: read-out: Ratio CC50/EC50; outline: as §1
Enterovirus A71 = assay: Antiviral activity against Enterovirus A 71 BrCr infected in human RD cells assessed as reduction in virus-induced cytopathic effect preincubated for 1 day followed by viral infection and measured after 3 days by MTS/PMS method; assay type: functional, organism-based; conditions: strain BRCR
Outline: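 RD cells seeded in 96-well plates; next day serial compound dilutions plus virus at low MOI added. Incubation at 37 °C, 5% CO₂ until full CPE in untreated infected controls (3 days). Viability read by MTS/PMS; EC50 as 50% inhibition of virus-induced death from dose-response curves. CC50 from uninfected treated cells in the same setup; SI = CC50/EC50.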

[4] = Selectivity index, ratio of CC50 for human MT4 cells to EC50 for HIV-1 NL4.3 infected in human MT4 cells
[5] = tested on: Human immunodeficiency virus 2; assay: Antiviral activity against HIV-2 ROD infected in human MT4 cells assessed as reduction in virus-induced cytopathic effect preincubated for 30 mins followed by viral infection and measured after 5 days by MTS assay; conditions: Human immunodeficiency virus 2, ISOLATE ROD
[6] = Selectivity index, ratio of CC50 for human RD cells to EC50 for Enterovirus A71 BrCr infected in human RD cells; assay type: toxicity, cell-based; conditions: read-out: Ratio CC50/EC50
Outline: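 RD cells seeded in 96-well plates; next day serial compound dilutions plus virus at low MOI added. Incubation at 37 °C, 5% CO₂ until full CPE in untreated infected controls (3 days). CC50 from uninfected treated cells in the same setup; SI = CC50/EC50.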

Row | SMILES | EC50 [1] [µM] | CC50 at 120 h [2] [µM] | selectivity ratio [3] | EC50 (Enterovirus A71) [µM] | selectivity ratio [4] | EC50 [5] [µM] | EC90 (Enterovirus A71) [µM] | selectivity ratio [6]
1 | O=C(CCC(CCC(=O)NC(Cc1c(-c2ccccc2F)[nH]c2ccccc12)C(=O)O)(CCC(=O)NC(Cc1c(-c2ccccc2F)[nH]c2ccccc12)C(=O)O)[N+](=O)[O-])NC(Cc1c(-c2ccccc2F)[nH]c2ccccc12)C(=O)O (stereo unspecified) | 35 | > 100 | > 3 | > 89.4 | > 3 | > 100 | – | –
2 | O=C(CCC(CCC(=O)NC(Cc1c(-c2ccccc2)[nH]c2ccccc12)C(=O)O)(CCC(=O)NC(Cc1c(-c2ccccc2)[nH]c2ccccc12)C(=O)O)[N+](=O)[O-])NC(Cc1c(-c2ccccc2)[nH]c2ccccc12)C(=O)O (stereo unspecified) | 19 | 83 | 4.4 | > 100 | 4.4 | > 83 | – | –
3 | O=C(CCC(CCC(=O)NC(Cc1c(-c2ccc([N+](=O)[O-])cc2)[nH]c2ccccc12)C(=O)O)(CCC(=O)NC(Cc1c(-c2ccc([N+](=O)[O-])cc2)[nH]c2ccccc12)C(=O)O)[N+](=O)[O-])NC(Cc1c(-c2ccc([N+](=O)[O-])cc2)[nH]c2ccccc12)C(=O)O (stereo unspecified) | 41 | > 100 | > 2 | 28.8 | > 2 | 43 | 58.2 | –
4 | O=C(CCOCC(COCCC(=O)NC(Cc1c(-c2ccc(C(=O)O)cc2)[nH]c2ccccc12)C(=O)O)(COCCC(=O)NC(Cc1c(-c2ccc(C(=O)O)cc2)[nH]c2ccccc12)C(=O)O)COCCC(=O)NC(Cc1c(-c2ccc(C(=O)O)cc2)[nH]c2ccccc12)C(=O)O)NC(Cc1c(-c2ccc(C(=O)O)cc2)[nH]c2ccccc12)C(=O)O (stereo unspecified) | 0.73 | > 100 | > 137 | 0.37 | > 137 | 0.75 | 0.63 | 161
5 | COc1ccc(-c2[nH]c3ccccc3c2CC(NC(=O)CCC(CCC(=O)NC(Cc2c(-c3ccc(OC)cc3)[nH]c3ccccc23)C(=O)O)(CCC(=O)NC(Cc2c(-c3ccc(OC)cc3)[nH]c3ccccc23)C(=O)O)[N+](=O)[O-])C(=O)O)cc1 (stereo unspecified) | > 9.3 | 9.3 | – | > 86.6 | – | > 9.3 | – | –
6 | CN[C@@H]1[C@H](O[C@@H]2OC[C@@H](O)[C@H](O)[C@H]2O)[C@@H](O)[C@H](O[C@H]2c3cc(C)c(C(=O)N[C@H](C)C(=O)O)c(O)c3-c3c(cc4c(c3O)C(=O)c3cc(OC)cc(O)c3C4=O)[C@@H]2O)O[C@@H]1C [PRADIMICIN A] | 3.3 | > 100 | > 30.3 | – | > 30.3 | – | – | –
7 | O=C(CCC(CCC(=O)NC(Cc1c(-c2cccc(C(=O)O)c2)[nH]c2ccccc12)C(=O)O)(CCC(=O)NC(Cc1c(-c2cccc(C(=O)O)c2)[nH]c2ccccc12)C(=O)O)[N+](=O)[O-])NC(Cc1c(-c2cccc(C(=O)O)c2)[nH]c2ccccc12)C(=O)O (stereo unspecified) | 16 | > 100 | > 6 | 0.99 | > 6 | 64 | 1.35 | > 73.4
8 | O=C(CCC(CCC(=O)NC(Cc1c[nH]c2ccccc12)C(=O)O)(CCC(=O)NC(Cc1c[nH]c2ccccc12)C(=O)O)[N+](=O)[O-])NC(Cc1c[nH]c2ccccc12)C(=O)O (stereo unspecified) | > 100 | > 100 | – | > 120 | – | > 100 | – | –
9 | O=C(CCC(CCC(=O)NC(Cc1cn(Cc2ccccc2)c2ccccc12)C(=O)O)(CCC(=O)NC(Cc1cn(Cc2ccccc2)c2ccccc12)C(=O)O)[N+](=O)[O-])NC(Cc1cn(Cc2ccccc2)c2ccccc12)C(=O)O (stereo unspecified) | 49 | > 100 | > 2 | – | > 2 | 38 | – | –
10 | O=C(CCC(CCC(=O)NC(Cc1c(-c2ccc(C(F)(F)F)cc2)[nH]c2ccccc12)C(=O)O)(CCC(=O)NC(Cc1c(-c2ccc(C(F)(F)F)cc2)[nH]c2ccccc12)C(=O)O)[N+](=O)[O-])NC(Cc1c(-c2ccc(C(F)(F)F)cc2)[nH]c2ccccc12)C(=O)O (stereo unspecified) | 26 | > 100 | > 4 | > 78.9 | > 4 | 68 | – | –
11 | O=C(CCOCC(COCCC(=O)NC(Cc1c[nH]c2ccccc12)C(=O)O)(COCCC(=O)NC(Cc1c[nH]c2ccccc12)C(=O)O)COCCC(=O)NC(Cc1c[nH]c2ccccc12)C(=O)O)NC(Cc1c[nH]c2ccccc12)C(=O)O (stereo unspecified) | > 250 | > 250 | – | > 100 | – | > 250 | – | –
12 | O=C(CCOCC(COCCC(=O)NC(Cc1cn(Cc2ccc(C(=O)O)cc2)c2ccccc12)C(=O)O)(COCCC(=O)NC(Cc1cn(Cc2ccc(C(=O)O)cc2)c2ccccc12)C(=O)O)COCCC(=O)NC(Cc1cn(Cc2ccc(C(=O)O)cc2)c2ccccc12)C(=O)O)NC(Cc1cn(Cc2ccc(C(=O)O)cc2)c2ccccc12)C(=O)O (stereo unspecified) | > 76 | 76 | – | > 19.5 | – | > 76 | – | –
13 | O=C(CCC(CCC(=O)NC(Cc1c(-c2ccc(Br)cc2)[nH]c2ccccc12)C(=O)O)(CCC(=O)NC(Cc1c(-c2ccc(Br)cc2)[nH]c2ccccc12)C(=O)O)[N+](=O)[O-])NC(Cc1c(-c2ccc(Br)cc2)[nH]c2ccccc12)C(=O)O (stereo unspecified) | > 30 | 30 | – | 65.2 | – | > 30 | – | –
14 | O=C(CCC(CCC(=O)NC(Cc1c(-c2ccc(C(=O)O)cc2)[nH]c2ccccc12)C(=O)O)(CCC(=O)NC(Cc1c(-c2ccc(C(=O)O)cc2)[nH]c2ccccc12)C(=O)O)[N+](=O)[O-])NC(Cc1c(-c2ccc(C(=O)O)cc2)[nH]c2ccccc12)C(=O)O (stereo unspecified) | 2.4 | 71 | 29.6 | 12.2 | 29.6 | > 71 | – | –
15 | O=C(CCC(CCC(=O)NC(Cc1cn(Cc2ccc(F)cc2)c2ccccc12)C(=O)O)(CCC(=O)NC(Cc1cn(Cc2ccc(F)cc2)c2ccccc12)C(=O)O)[N+](=O)[O-])NC(Cc1cn(Cc2ccc(F)cc2)c2ccccc12)C(=O)O (stereo unspecified) | 43 | > 100 | > 2.3 | – | > 2.3 | 34 | – | –
16 | O=C(CCC(CCC(=O)NC(Cc1cn(Cc2ccc(C(=O)O)cc2)c2ccccc12)C(=O)O)(CCC(=O)NC(Cc1cn(Cc2ccc(C(=O)O)cc2)c2ccccc12)C(=O)O)[N+](=O)[O-])NC(Cc1cn(Cc2ccc(C(=O)O)cc2)c2ccccc12)C(=O)O (stereo unspecified) | 41 | > 100 | > 2.4 | – | > 2.4 | 47 | – | –
